In ChEMBL document CHEMBL1240347, “MK-7009, a potent and selective inhibitor of hepatitis C virus NS3/4A protease” (Antimicrob Agents Chemother, 2010):

Columns and labels:
[1] = target: Chymotrypsin-like elastase family member 1 (Homo sapiens, UniProt Q9UNI1); assay: Inhibition of human Pancreatic elastase 1
Hepatitis C virus [2] = assay: Antiviral activity against Hepatitis C virus genotype 2a infected in […] cell by cell-based HCV replicon assay in presence of 10% fetal bovine serum; assay type: functional, organism-based, Hepacivirus hominis
[3] = Half life in dog at 2 mg/kg, iv by LC/MS/MS analysis; assay type: ADME, organism-based, Canis lupus familiaris; set-up: dose 2 mg/kg, route intravenous; conditions: in vivo
How it was run: (§1)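 Fasted animals received an intravenous bolus in DMSO at 1.0 ml/kg (rat), 0.1 ml/kg (dog) or 0.1 ml/kg (rhesus), with n = 3. Blood was drawn into EDTA tubes, and plasma was separated by centrifugation and stored at −70°C. Drug was quantified by LC/MS/MS after protein precipitation.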

[4] = Cytotoxicity against […] cells; assay type: cell-based; conditions: HB1
Cathepsin B = Cathepsin B (Homo sapiens, UniProt P07858); assay: Inhibition of human Cathepsin B
Chymase = target: T1, Chymase (Homo sapiens, UniProt P23946); assay: Inhibition of human Chymase
T1 sequence (P23946 whole entry): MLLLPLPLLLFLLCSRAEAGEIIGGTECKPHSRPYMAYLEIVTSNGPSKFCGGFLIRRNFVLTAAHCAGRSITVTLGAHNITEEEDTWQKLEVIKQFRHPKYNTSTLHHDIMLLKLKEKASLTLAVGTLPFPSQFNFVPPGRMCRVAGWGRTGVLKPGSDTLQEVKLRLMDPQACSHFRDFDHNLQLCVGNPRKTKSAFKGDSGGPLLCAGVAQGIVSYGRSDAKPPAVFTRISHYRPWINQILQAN

[5] = Metabolic stability in chimpanzee liver assessed as drug level at 10 mg/kg, po after 12 hrs by LC/MS/MS analysis; assay type: ADME, organism-based, Pan troglodytes; set-up: dose 10 mg/kg, route oral; conditions: read-out: Drug uptake
How it was run: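 Two uninfected chimpanzees were dosed orally in chocolate milk vehicle (0.67 ml/kg). A liver biopsy (~200 μl) was taken under sedation at the single 12-h time point, homogenized in 4 volumes of deionized water, and analysed by LC/MS/MS after protein precipitation.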

Hepatitis C virus [6] = assay: Antiviral activity against Hepatitis C virus containing NS3/4a ps31 sequence by transient cell-base protease activity; assay type: functional, organism-based, Hepacivirus hominis
How it was run: (§2)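 Transient cell-based phenotype assay of protease activity, using NS3/4A sequences cloned from plasma of HCV-infected patients. EC50s were determined.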

[7] = AUC (0-24 hrs) in dog at 2 mg/kg, iv by LC/MS/MS analysis; assay type: ADME, organism-based, Canis lupus familiaris; set-up: time < 24 hr, dose 2 mg/kg, route intravenous; conditions: plasma; how it was run: as §1
[8] = AUC (0-24 hrs) in rhesus monkey at 5 mg/kg, po by LC/MS/MS analysis; assay type: ADME, organism-based, Macaca mulatta; set-up: time < 24 hr, dose 5 mg/kg, route oral; conditions: plasma
How it was run: (§3)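 Dosed orally as a solution in polyethylene glycol 400 (2.0 ml/kg), with n = 3. EDTA plasma was centrifuged off and held at −70°C. Drug levels were determined by LC/MS/MS following protein precipitation.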

[9] = Inhibition of human Chymotrypsin
[10] = Volume of distribution in dog at 2 mg/kg, iv by LC/MS/MS analysis; assay type: ADME, organism-based, Canis lupus familiaris; set-up: dose 2 mg/kg, route intravenous; conditions: in vivo
How it was run: (§4)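 Fasted animals received an IV bolus in DMSO at 1.0 ml/kg for rats and 0.1 ml/kg for dogs and rhesus monkeys, at 2 mg/kg; n = 3 per species. Blood was drawn into EDTA tubes at set times, and plasma was separated by centrifugation and stored at −70°C. Drug was quantified by LC/MS/MS after protein precipitation.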

[11] = AUC (0-24 hrs) in chimpanzee at 10 mg/kg, po by LC/MS/MS analysis; assay type: ADME, organism-based, Pan troglodytes; set-up: time < 24 hr, dose 10 mg/kg, route oral; conditions: plasma
How it was run: (§5)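 Two HCV-uninfected chimpanzees (about 57 and 52 kg) drank the dose voluntarily in a chocolate milk vehicle (0.67 ml/kg). EDTA plasma was stored at −70°C and quantified by LC/MS/MS after protein precipitation.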

Hepatitis C virus [12] = assay: Antiviral activity against Hepatitis C virus containing NS3/D168Y protease mutant activity by TaqMan-based assay; assay type: functional, organism-based, Hepacivirus hominis
[13] = Metabolic stability in rhesus monkey liver assessed as drug level at 5 mg/kg, po after 24 hrs by LC/MS/MS analysis; assay type: ADME, organism-based, Macaca mulatta; set-up: dose 5 mg/kg, route oral; conditions: read-out: Drug uptake
How it was run: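 Single oral dose in polyethylene glycol 400 (2.0 ml/kg). A liver biopsy (~200 μl) was taken under sedation and homogenized in 4 volumes of deionized water. Drug was quantified by LC/MS/MS after protein precipitation.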

[14] = Half life in rat at 2 mg/kg, iv by LC/MS/MS analysis; assay type: ADME, organism-based; set-up: dose 2 mg/kg, route intravenous; conditions: in vivo; how it was run: as §1
Hepatitis C virus [15] = assay: Antiviral activity against Hepatitis C virus genotype 1b infected in […] cell by cell-based HCV replicon assay in presence of 50% normal human serum; assay type: functional, organism-based, Hepacivirus hominis
How it was run: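 Stable genotype 1b (con1) replicon cell line HB1, assayed in the presence of 50% normal human serum.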

[16] = Inhibition of Hepatitis C virus genotype 2b NS3/4A protease activity; set-up: species or system Hepatitis C virus subtype 2b
How it was run: (§6)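 Recombinant NS3/4A protease was expressed in and purified from E. coli. Inhibition was measured by a time-resolved, internally quenched fluorescence assay at low enzyme concentration. Kis were reported.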

[17] = AUC (0-24 hrs) in dog at 5 mg/kg, po by LC/MS/MS analysis; assay type: ADME, organism-based, Canis lupus familiaris; set-up: time < 24 hr, dose 5 mg/kg, route oral; conditions: plasma; how it was run: as §3
Hepatitis C virus [18] = assay: Inhibition of Hepatitis C virus genotype 1b NS3/4A protease activity; set-up: species or system Hepatitis C virus subtype 1b; how it was run: as §6
[19] = AUC (0-24 hrs) in rat at 2 mg/kg, iv by LC/MS/MS analysis; assay type: ADME, organism-based; set-up: time < 24 hr, dose 2 mg/kg, route intravenous; conditions: plasma; how it was run: as §1
Cathepsin L2 = target: T2, Cathepsin L2 (Homo sapiens, UniProt O60911); assay: Inhibition of human Cathepsin V
T2 sequence (O60911 whole entry): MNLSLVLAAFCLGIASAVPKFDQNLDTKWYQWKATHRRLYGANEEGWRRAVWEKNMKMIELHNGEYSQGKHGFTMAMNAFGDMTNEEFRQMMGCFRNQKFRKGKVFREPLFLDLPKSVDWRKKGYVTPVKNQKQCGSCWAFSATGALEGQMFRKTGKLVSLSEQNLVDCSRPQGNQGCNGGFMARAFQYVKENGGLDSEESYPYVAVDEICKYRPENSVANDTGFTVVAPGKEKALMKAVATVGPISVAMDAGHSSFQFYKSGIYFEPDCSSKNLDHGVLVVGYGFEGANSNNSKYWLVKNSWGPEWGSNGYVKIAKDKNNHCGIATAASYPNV

[20] = Cmax in Chimpanzee at 10 mg/kg, po by LC/MS/MS analysis; assay type: ADME, organism-based, Pan troglodytes; set-up: dose 10 mg/kg, route oral; conditions: in vivo; how it was run: as §5
[21] = Cmax in rhesus monkey at 5 mg/kg, po by LC/MS/MS analysis; assay type: ADME, organism-based, Macaca mulatta; set-up: dose 5 mg/kg, route oral; conditions: in vivo; how it was run: as §3
[22] = Plasma clearance in rat at 2 mg/kg, iv by LC/MS/MS analysis; assay type: ADME, organism-based; set-up: dose 2 mg/kg, route intravenous; how it was run: as §4
[23] = Cmax in dog at 5 mg/kg, po by LC/MS/MS analysis; assay type: ADME, organism-based, Canis lupus familiaris; set-up: dose 5 mg/kg, route oral; conditions: in vivo; how it was run: as §3
Neutrophil elastase = target: T3, Neutrophil elastase (Homo sapiens, UniProt P08246); assay: Inhibition of human Neutrophil elastase 2
T3 sequence (P08246 whole entry): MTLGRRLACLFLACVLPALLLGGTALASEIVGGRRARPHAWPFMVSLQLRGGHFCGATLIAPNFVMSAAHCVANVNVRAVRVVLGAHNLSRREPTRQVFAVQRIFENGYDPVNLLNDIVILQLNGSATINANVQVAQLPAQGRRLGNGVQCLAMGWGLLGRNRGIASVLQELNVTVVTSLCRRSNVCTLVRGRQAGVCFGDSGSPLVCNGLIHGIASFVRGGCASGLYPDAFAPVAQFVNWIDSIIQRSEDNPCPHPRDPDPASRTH

Hepatitis C virus [24] = assay: Antiviral activity against Hepatitis C virus containing NS3/4a ps40 sequence by transient cell-base protease activity; assay type: functional, organism-based, Hepacivirus hominis; how it was run: as §2

Chain of Chymotrypsin-like elastase family member 1 (Q9UNI1 whole entry): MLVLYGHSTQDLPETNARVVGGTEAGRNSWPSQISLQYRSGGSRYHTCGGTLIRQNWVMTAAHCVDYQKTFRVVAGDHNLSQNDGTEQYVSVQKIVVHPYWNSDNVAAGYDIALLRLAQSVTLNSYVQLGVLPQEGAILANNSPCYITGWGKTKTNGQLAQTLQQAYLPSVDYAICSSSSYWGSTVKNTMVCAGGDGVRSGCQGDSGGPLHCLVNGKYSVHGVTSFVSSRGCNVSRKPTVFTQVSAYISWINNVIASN

## CC[C@@H]1C[C@]1(NC(=O)[C@@H]1C[C@@H]2CN1C(=O)[C@H](C(C)(C)C)NC(=O)OCC(C)(C)CCCCc1cccc3c1CN(C3)C(=O)O2)C(=O)NS(=O)(=O)C1CC1 [VANIPREVIR]
[1]
  IC50: > 10000 nM
Hepatitis C virus [2]
  EC50: 15 nM
[3]
  half-life: 1.2 h
[4]
  EC50: > 50000 nM
Cathepsin B
  IC50: > 10000 nM
Chymase
  IC50: > 10000 nM
[5]
  concentration at 12 h: 31000 nM
Hepatitis C virus [6]
  EC50: 3.4 nM
[7]
  AUC(0-t) at 24 h: 4.1 µM·h
[8]
  AUC(0-t) at 24 h: 0.05 µM·h
[9]
  IC50: 520 nM
[10]
  Vd: 0.3 L/kg
[11]
  AUC(0-t) at 24 h: 5.2 µM·h
Hepatitis C virus [12]
  EC50: 430 nM
[13]
  concentration at 24 h: 200 nM
[14]
  half-life: 0.9 h
Hepatitis C virus [15]
  EC50: 13 nM
[16]
  Ki: 1.4 nM
[17]
  AUC(0-t) at 24 h: 1.2 µM·h
Hepatitis C virus [18]
  Ki: 0.06 nM
[19]
  AUC(0-t) at 24 h: 0.6 µM·h
Cathepsin L2
  IC50: > 10000 nM
[20]
  Cmax: 900 nM
[21]
  Cmax: 10 nM
[22]
  clearance: 74 mL/min/kg
[23]
  Cmax: 500 nM
Neutrophil elastase
  IC50: > 10000 nM
Hepatitis C virus [24]
  EC50: 2.9 nM
